High-throughput results from PubChem.
ALR H2O2 inh – blocks human ALR sulfhydryl oxidase activity | P55789 | purified ALR, DTT oxidation, H2O2 HRP-luminol luminescence | inhibition, % (test concentration not listed) | 290,000 compounds, 3.8% hits | AID 485317;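 active = mean replicate inhibition above about 79%, with every replicate also reaching it, limit read from the data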
Target sequence (P55789 whole entry, looked up): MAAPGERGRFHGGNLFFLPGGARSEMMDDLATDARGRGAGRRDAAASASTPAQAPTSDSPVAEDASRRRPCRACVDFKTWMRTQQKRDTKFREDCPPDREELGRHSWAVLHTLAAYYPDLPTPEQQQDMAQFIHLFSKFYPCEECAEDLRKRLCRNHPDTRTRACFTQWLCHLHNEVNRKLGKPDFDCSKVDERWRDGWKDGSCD
Rtt109 HAT inh – inhibitors of Candida albicans Rtt109/Vps75 histone acetyltransferase | Q5AAJ8 | purified Rtt109/Vps75, ThioGlo CoA-SH fluorescence, 4 h | inhibition, % at 34.9 µM | 330,000 compounds, 0.16% hits;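 active = inhibition of at least 50% in every replicate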
Target sequence (Q5AAJ8 whole entry, looked up): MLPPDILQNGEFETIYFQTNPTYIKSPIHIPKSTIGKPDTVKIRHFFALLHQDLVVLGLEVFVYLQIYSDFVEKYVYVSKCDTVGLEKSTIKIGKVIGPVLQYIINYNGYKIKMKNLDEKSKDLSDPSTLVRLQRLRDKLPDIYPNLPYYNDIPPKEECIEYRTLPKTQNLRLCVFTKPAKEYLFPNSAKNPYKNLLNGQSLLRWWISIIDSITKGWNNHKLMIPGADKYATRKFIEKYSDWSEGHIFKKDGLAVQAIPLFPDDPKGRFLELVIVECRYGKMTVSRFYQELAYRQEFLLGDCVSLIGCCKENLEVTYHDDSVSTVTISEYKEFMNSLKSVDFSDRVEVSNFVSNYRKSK
Dyrk1A ADPGlo – blocks rat Dyrk1A kinase activity; Q63470; ADP-Glo luminescence, NFATc1 peptide; inhibition, % at 12.5 µM; 310,000 compounds, 0.43% hits; in the data active = inhibition above about 50%;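 also: plate controls were vehicle with enzyme for no effect and no enzyme for full effect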
CAL PDZ FP-1 – CAL PDZ (human) peptide binding inhibition. purified CAL PDZ, TMR-peptide fluorescence polarization, 1 h. 300,000 compounds, 0.92% hits. AID 602252. inhibition, % at 24.9 µM;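 active = mean inhibition of at least 30% with at least half of replicates also reaching 30%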;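 also: 0% = DMSO neutral control and 100% = excess unlabeled competitor peptide PRC23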
CAL PDZ FP-2 – human CAL PDZ-peptide interaction inhibition | AID 504414 | inhibition, % at 20 µM | purified CAL PDZ, TMR-peptide fluorescence polarization, 1 h | 330,000 compounds, 0.02% hits | Q9HD26;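 active = highest replicate inhibition of at least 40%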;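 also: plate controls were DMSO neutral control wells for no effect and unlabeled competitor peptide control wells for full effect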
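Material – purified CerCALP PDZ construct · Detection – FP readout, S and P plane fluorescence · Measure – percent inhibition from loss of millipolarization · Controls – unlabelled peptide for full inhibition, DMSO wells as neutral · Probe or stimulus – TMR-labelled reporter peptide T*-PRC34 bound in PDZ groove · Times – 1 h at RT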
Numbers without * were called inactive; nt = not tested or not shown. In the library only some 4.3% were active in any assay of this set; here they are far more common.

SMILES | ALR H2O2 inh | Rtt109 HAT inh | Dyrk1A ADPGlo | CAL PDZ FP-1 | CAL PDZ FP-2
O=C(O)c1ccc(COc2ccccc2/C=C2\NC(=O)N(Cc3ccccc3)C2=O)cc1 | 7.4 | -0.6 | 0.1 | -4.2 | -1.1
CCC1(c2ccccc2)NC(=S)N(c2ccc(C)cc2)N1 (centres undefined) | 93.7* | 11.5 | 12.2 | nt | 0.5
CCCc1nc2ccccc2c(=O)n1CC(=O)c1ccc(F)cc1 | 0.6 | -12.5 | -0.6 | 4.5 | -5.2
O=C(c1ccco1)N1CCN(Cc2cc(=O)c(OCc3c(F)cccc3Cl)co2)CC1 | 10.7 | 0.5 | -3.7 | 0.2 | -1.7
CC1(C(=O)O)CCC(C(=O)NNC(=O)c2ccccc2O)C1(C)C (centres undefined) | 2.4 | -0.5 | -3.2 | -5.8 | -0.1
CC(=O)Nc1ccc(SCC(=O)N(CCC#N)c2ccc(C)cc2)cc1 | 96.7* | -0.3 | 4.5 | -3.9 | -0.6
CCOC(=O)c1ccc(NC(=O)C(C)Sc2nc(O)c(-c3ccccc3)c(=O)[nH]2)cc1 (centres undefined) | 98.6* | 4.0 | 0.0 | 4.5 | 0.0
CC(=O)Nc1ccc(-c2cc(NC(C)=O)n(-c3ccccc3)n2)cc1 | -7.4 | -8.8 | -1.4 | 75.4* | -1.9
COC(=O)CCc1c(C)nc(N)[nH]c1=O | 1.2 | 3.8 | 2.9 | -0.8 | 0.8
CC(C)(C)NC(=O)CSc1nc2cc(S(=O)(=O)N3CCCCC3)ccc2o1 | -1.8 | 0.4 | -2.6 | -8.7 | -0.3
CCOC(=O)C1CCCN(C2=NC(=O)/C(=C/c3ccc(OC)cc3OC)S2)C1 (centres undefined) | 13.3 | -0.7 | 38.6 | -9.5 | -2.5
COc1cccc(/C=N/N2C(=O)CSC2=S)c1O | 97.8* | 5.0 | 11.7 | -3.9 | 0.8
NC(=S)NN=C(c1ccc(Br)cc1)C1CC1 | nt | -0.4 | 1.6 | -1.9 | 0.3
COC(=O)c1c(NC(=O)CSc2ncn[nH]2)sc(C)c1C | 2.7 | -2.4 | nt | -5.3 | -2.9
Cc1nn(-c2ccccc2)c(C)c1C(=O)OCC(=O)Nc1ccccc1F | -0.3 | 1.4 | nt | -12.1 | -0.9
C[N+](C)=C1SCC(C)(/C=N/O)S1 (centres undefined) | -4.1 | -18.3 | 0.4 | -13.4 | -1.1
Nc1[nH]nc2nc3ccccc3cc12 | 61.0 | -12.3 | nt | 46.6* | -0.3
Cc1ccccc1OCC(=O)N(Cc1cccs1)C1CCS(=O)(=O)C1 (centres undefined) | 97.0* | 5.6 | 2.6 | -4.7 | -0.5
Nn1c(SCC(=O)Nc2ccccc2C(F)(F)F)nncc1=O | -31.9 | -10.9 | -8.5 | -3.2 | -0.1
CCn1c2ccccc2c2cc(NC(=O)CSc3nccc(=O)[nH]3)ccc21 | 98.4* | -0.8 | nt | -4.2 | -1.7
CC(Nc1nc(-c2ccc3c(c2)NC(=O)CO3)cs1)c1ccccc1 (centres undefined) | 98.3* | 3.5 | 0.3 | 0.1 | 0.9
CCCCC1CCCOC(C(=O)NCCNCCO)(C(F)(F)F)C1 (centres undefined) | -8.0 | -0.5 | -3.7 | -1.5 | -0.9
CCOC(=O)c1ccc(N2C(=O)CC(Sc3nc(C)cc(C)n3)C2=O)cc1 (centres undefined) | 21.7 | -4.1 | -4.2 | -2.2 | -3.0
O=C(c1ccc(N2CCCC2=O)cc1)N1CCN(c2ccccc2F)CC1 | 1.7 | -4.2 | 3.9 | 56.3* | -1.4
COc1cccc(-c2nc(CCl)cs2)c1 | 99.1* | 14.1 | -4.2 | -1.2 | 1.3
SMILES | ALR H2O2 inh | Rtt109 HAT inh | Dyrk1A ADPGlo | CAL PDZ FP-1 | CAL PDZ FP-2
CSc1ccccc1NC(=O)Cn1c([N+](=O)[O-])cnc1C | -3.3 | 2.5 | -2.1 | -3.9 | 0.5
Fc1ccc(N/N=C(/c2ccccc2)c2ccccn2)cc1 | 98.7* | 0.4 | -6.1 | 0.3 | -0.5
Cc1cccc(N2CCN(C(=O)c3ccc(NC(=O)C4CCCO4)cc3)CC2C)c1 (centres undefined) | 98.7* | 5.3 | -0.6 | -5.3 | -1.7
CN1CCN(CCCNC(=O)c2ccc(/C=C3/Sc4ccccc4N(Cc4cccc(Cl)c4)C3=O)cc2)CC1 | nt | 42.6 | 4.8 | -3.8 | -2.2
COc1ccc(OCC(O)CN2CCN(c3ccccc3)CC2)cc1 (centres undefined) | 32.7 | -4.6 | -27.3 | 0.5 | -9.1
COc1ccc(CN2CCNC(=O)C2CC(=O)NC2CCCCCCC2)cc1OC (centres undefined) | -6.5 | 13.1 | 0.2 | 54.9* | -0.4
CCCCn1c(N)c(N(CC(C)C)C(=O)CCNC(=O)c2ccc([N+](=O)[O-])cc2)c(=O)[nH]c1=O | nt | 14.1 | 9.3 | -3.4 | -4.0
Nc1ccc(-c2ccc(N)c(C(=O)O)c2)cc1C(=O)O | 82.8* | -3.4 | 2.0 | 1.9 | 0.4
Cc1sc2nc(CSCC(=O)Nc3ccc(OC(F)F)cc3)[nH]c(=O)c2c1C | 97.2* | 13.0 | 0.4 | 4.9 | -0.7
Cc1c(Cl)cccc1NC(=S)Nc1ccc2[nH]c(=O)[nH]c2c1 | 94.9* | -3.8 | 24.1 | -1.0 | 0.9
COc1ccc(-c2nc(CS(=O)CC(=O)NC3CCCc4ccccc43)c(C)o2)cc1OC (centres undefined) | 98.9* | 1.7 | 5.7 | 17.6 | 0.1
Nc1cc(=O)[nH]c(SCC(=O)Nc2nnc(-c3ccccc3)s2)n1 | 18.1 | 6.8 | 3.7 | -5.4 | -1.2
CCCN1C2CCCC1CC(NC(=O)c1ccc(OC)cc1)C2 (centres undefined) | nt | -2.6 | -0.2 | -2.2 | -0.3
Cc1ccc(N2C(=O)CSC2c2ccccn2)cc1Cl (centres undefined) | 98.8* | 3.8 | -4.0 | 0.5 | 0.5
COc1ccc(N(CC(=O)Nc2ccc(C)c(C)c2)C2=NC3CS(=O)(=O)CC3S2)cc1 (centres undefined) | 41.6 | 4.8 | -0.4 | nt | 0.0
CC(=O)Nc1ccc(NC(=S)NC(=O)c2ccc([N+](=O)[O-])cc2)cc1 | -10.3 | -1.1 | 8.7 | -0.2 | -0.5
Oc1ccccc1-c1cc(-c2ccccc2)n[nH]1 | 5.9 | -9.0 | 20.8 | 4.2 | -2.1
C/C(=N\Nc1ccccc1)c1cc2ccccc2oc1=O | 92.6* | -4.4 | -3.0 | 1.1 | 0.1
COc1ccc(NC(=O)/C(=C\c2ccncc2)NC(=O)c2ccccc2)cc1 | 11.8 | -2.6 | -2.6 | nt | 0.0
CCCn1c(NCc2cc(C)ccc2O)nc2ccccc21 | nt | -8.4 | -1.5 | 4.7 | 0.2
CCN(CC)C(=O)CSc1nnc(COc2ccccc2)n1N | -21.0 | 0.9 | 2.6 | -6.5 | -0.8
CCOc1ccc(Cc2nnc(SCC(=O)Nc3ccc(OC)cc3)n(N)c2=O)cc1 | nt | 2.9 | -22.3 | -1.8 | -1.5
COc1ccc(-c2nc(CSCC(=O)NCCCN3CCCC3=O)c(C)o2)cc1OC | 97.5* | -4.0 | -5.0 | -0.8 | -2.3
COc1ccc([N+](=O)[O-])cc1-c1[nH]c(-c2ccc(C(=O)O)cc2)nc1-c1ccccc1 | 98.0* | 2.2 | 20.4 | -2.8 | -14.8
Cc1cc(C(=O)NCc2ccc3c(c2)OCO3)ccc1[N+](=O)[O-] | -9.6 | 5.9 | -2.8 | 68.9* | nt
Cc1c(Cl)c(-c2n[nH]c(=S)n2-c2ccccc2)nn1C | 91.6* | 2.2 | nt | -2.0 | -2.6
COc1ccc(C(=O)Cc2nnc(C)s2)cc1 | 6.4 | -2.2 | 8.7 | -3.7 | 0.6
